Screening data from PubChem BioAssay.
Most compounds without a hit are left out; they make up all but 1.5% or so of the library.
RanGTP-Imp inh: disruptors of Ran-importin-beta complex formation – biochemical, FRET, CFP-Ran, YFP-importin-beta, homogeneous, primary screen. cell-free CFP-Ran/YFP-importin-beta FRET ratio. inhibition, % (test concentration not listed). 300,000 tested, 1.1% active. AID 2216;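 active means more than half of the replicate wells show a fall in the fluorescence ratio signal beyond about 16%, limit read from the data, passing the limit was not always enough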;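 further: 0% = DMSO wells and 100% = Ran loaded with GDP instead of GTP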
Runt-SMMHC FRET: Runt domain-CBFb-SMMHC interaction inhibition. Q01196+Q13951. Cerulean-Runt/Venus-CBFb-SMMHC FRET ratio 530/480, 1 h. inhibition, % at 20 µM. 220,000 tested, 0.74% active. AID 1434;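 active means mean inhibition across duplicate retests at 20 µM reaching about 50%, limit read from the data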;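 further: 0% = DMSO wells and 100% = wells with excess untagged CBFb-SMMHC; inhibitors lower the FRET ratio by blocking Runt binding to CBFb-SMMHC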
Target sequence (Q01196 whole entry, looked up, the tested form may be a part): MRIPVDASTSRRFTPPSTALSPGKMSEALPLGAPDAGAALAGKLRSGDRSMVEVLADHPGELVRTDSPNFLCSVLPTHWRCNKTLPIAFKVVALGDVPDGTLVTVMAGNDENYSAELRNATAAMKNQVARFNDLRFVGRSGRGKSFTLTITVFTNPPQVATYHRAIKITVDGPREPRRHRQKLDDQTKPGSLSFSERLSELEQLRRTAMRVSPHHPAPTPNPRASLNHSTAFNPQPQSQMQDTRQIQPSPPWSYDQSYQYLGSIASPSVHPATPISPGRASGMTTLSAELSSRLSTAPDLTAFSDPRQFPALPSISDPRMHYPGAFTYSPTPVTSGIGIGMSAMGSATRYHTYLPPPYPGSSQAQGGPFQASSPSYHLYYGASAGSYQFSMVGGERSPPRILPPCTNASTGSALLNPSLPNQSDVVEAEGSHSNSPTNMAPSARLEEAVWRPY
Target sequence (Q13951 whole entry, looked up, the tested form may be a part): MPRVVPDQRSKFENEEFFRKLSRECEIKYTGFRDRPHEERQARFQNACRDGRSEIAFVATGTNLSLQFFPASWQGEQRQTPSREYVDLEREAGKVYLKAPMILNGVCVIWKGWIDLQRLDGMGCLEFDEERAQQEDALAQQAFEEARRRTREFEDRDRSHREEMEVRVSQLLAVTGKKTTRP
Hck-Nef inh: human Hck-Nef kinase inhibition | 220,000 tested, 0.68% active | inhibition, % at 20 µM | Recombinant Hck-YEEI plus Nef, Z-Lyte FRET kinase assay | AID 463187;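 active means Hck-Nef kinase inhibition above about 50%, limit read from the data; inactive means inhibition below that limit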;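 further: 0% = DMSO with Hck plus Nef and 100% = Hck alone without Nef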
Runt-CBFb FRET: blocks binding of human RUNX1 Runt domain to CBFb | 220,000 tested, 0.46% active | Q01196+Q13951 | Cerulean-Runt/Venus-CBFb FRET ratio 530/480, 1 h | AID 1496 | inhibition, % at 20 µM;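 active means inhibition over about 50% at 20 µM in the single-dose screen, limit read from the data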;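 further: 0% = DMSO wells and 100% = excess unlabeled CBFb competitor control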
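Buffer or medium: Tris pH 7.5 buffer with BSA. Assay system: Cerulean-labeled Runt domain protein. Amount: each fluorescent fusion protein 100 nM. Read-out basis: loss of energy transfer signal. Incubation: 1 h compound exposure, room temperature. Probe or stimulus: Venus-CBFb binding partner, 100 nM. Detection: FRET, excitation 422 nm, emission at 530 and 480 nm.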
CaV13 FRET inh: Primary screen for inhibitors of IQ motif and Ca2+-dependent inactivation inhibitor domain binding in CACNA1D, Förster resonance energy transfer in living cells, …; 340,000 tested, 0.098% active; AID 743397; HEK cells, CFP/YFP FRET ICDI-IQ, plate reader, 10 min; percent FRET-ratio fall versus neutral wells; inhibition, % at 12.3 µM;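 active means mean replicate inhibition of at least 30% and at least 1% of replicates passing that level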;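 further: 0% = median of the neutral control wells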
An asterisk follows results filed as active.

Results for CCCc1cc(NCCCCO)n2c(nc3ccccc32)c1C#N ?
RanGTP-Imp inh: 43*; Runt-SMMHC FRET: 54*; Hck-Nef inh: 97*; Runt-CBFb FRET: 21; CaV13 FRET inh: -3

What do the screens show for `O=C(O)c1cccc(S(=O)(=O)N(Cc2ccccc2)c2cccc(C(F)(F)F)c2)c1`?
RanGTP-Imp inh: 1; CaV13 FRET inh: -4

Results for CCCC(c1nnnn1Cc1ccc(OC)cc1)N1CCC(C(N)=O)CC1 (centres undefined) ?
RanGTP-Imp inh: inconclusive; Runt-SMMHC FRET: 4; Hck-Nef inh: 2; Runt-CBFb FRET: -4; CaV13 FRET inh: -4

How did COc1ccccc1N=Cc1c(C)c(C#N)c2[nH]c3ccccc3n2c1=O do in these assays?
RanGTP-Imp inh: 2; Runt-SMMHC FRET: -42; Hck-Nef inh: 53*; Runt-CBFb FRET: -3; CaV13 FRET inh: -11

Results for O=c1ccc(-c2ccc(S(=O)(=O)Nc3cccc([N+](=O)[O-])c3)s2)n[nH]1 ?
RanGTP-Imp inh: 0; CaV13 FRET inh: -3

How did Cc1ccc2c(c1)CC1(CN2C)C(=O)OC2(CCCCC2)OC1=O do in these assays?
RanGTP-Imp inh: 26*; Runt-SMMHC FRET: -30; Hck-Nef inh: 8; Runt-CBFb FRET: -4; CaV13 FRET inh: -9

Results for O=C(O)CCCC(=O)N1CCN(c2nc(-c3ccccc3Cl)c3cc(Br)ccc3n2)CC1 ?
RanGTP-Imp inh: 35*; CaV13 FRET inh: -6

Results for O=C(Nc1ccc2[nH]c(=O)[nH]c2c1)c1ccc(Cl)c(Cl)c1 ?
RanGTP-Imp inh: -13; Runt-SMMHC FRET: 0; Hck-Nef inh: -7; Runt-CBFb FRET: 0; CaV13 FRET inh: -2

How did O=C(COc1ccc(S(=O)(=O)N2CCOCC2)cc1)Nc1ccccc1C(F)(F)F do in these assays?
RanGTP-Imp inh: 27*; Runt-SMMHC FRET: 2; Hck-Nef inh: 5; Runt-CBFb FRET: 2; CaV13 FRET inh: -5

How did O=C1OCCN1C(=O)[C@H]1[C@H](c2ccc(F)cc2)C(c2cccc(Cl)c2)=NN1c1ccccc1 do in these assays?
CaV13 FRET inh: -10

Results for NC(Cc1ccc(F)cc1)c1csc(Nc2ccc(C(F)(F)F)cn2)n1 (centres undefined) ?
CaV13 FRET inh: -5

Results for O=C(O)c1ccccc1C=NNc1ccccn1 ?
CaV13 FRET inh: -6

Results for O=C(CSc1nnc(NC(=O)c2ccccc2F)s1)NC1CC1 ?
RanGTP-Imp inh: 1; CaV13 FRET inh: -3

How did CCOc1ccc2nc(NCCNC(=S)NCCCN(C)C)c(C#N)cc2c1 do in these assays?
RanGTP-Imp inh: 93*; Runt-SMMHC FRET: 92*; Hck-Nef inh: -33; Runt-CBFb FRET: 19; CaV13 FRET inh: active

How did CC(C)Cc1nnc(NC(=O)Cc2cccs2)s1 do in these assays?
RanGTP-Imp inh: 26*; Runt-SMMHC FRET: -5; Hck-Nef inh: 36; Runt-CBFb FRET: 2; CaV13 FRET inh: -7

How did Cc1ccccc1C(=O)Nc1ccccc1C(=O)N1CCC(C)CC1 do in these assays?
RanGTP-Imp inh: 0; CaV13 FRET inh: -3

Results for COc1cccc(-c2cc(C(=O)Nc3ccc(N(C)C(C)=O)cc3)c3cc(Br)ccc3n2)c1 ?
RanGTP-Imp inh: 1; CaV13 FRET inh: -5

Results for COc1ccc(S(=O)(=O)NCCc2cn3nc(C)c(C)nc3n2)cc1F ?
RanGTP-Imp inh: 17*; CaV13 FRET inh: -16

How did Cc1cccc(NC(=O)CN2C(=O)S/C(=C\c3ccc(-c4cccc(C(=O)O)c4C)o3)C2=O)c1 do in these assays?
RanGTP-Imp inh: 41*; Runt-SMMHC FRET: 54; Hck-Nef inh: -9; Runt-CBFb FRET: 31; CaV13 FRET inh: -9

How did S=C(NCc1ccco1)N1CCOCC1 do in these assays?
RanGTP-Imp inh: 22*; Runt-SMMHC FRET: -8; Hck-Nef inh: 18; Runt-CBFb FRET: 27; CaV13 FRET inh: -3

What do the screens show for `CCN1CCc2c(sc(NC(=O)c3ccc(S(=O)(=O)N4CC(C)OC(C)C4)cc3)c2C(N)=O)C1` (centres undefined)?
RanGTP-Imp inh: 28*; CaV13 FRET inh: -1

What do the screens show for `O=C(c1ccncc1)N1CCN(c2ccc(F)cc2)CC1`?
RanGTP-Imp inh: 6; Runt-SMMHC FRET: -1; Hck-Nef inh: 1; Runt-CBFb FRET: 2; CaV13 FRET inh: -1

Results for Cc1cccc(Oc2nc3ccccn3c(=O)c2/C=C(\C#N)C(=O)NC2CCS(=O)(=O)C2)c1C (centres undefined) ?
RanGTP-Imp inh: 12; CaV13 FRET inh: -5

What do the screens show for `Cc1ccc(-n2c(C)nc3c(cnn3-c3ccc(C)c(C)c3)c2=O)cc1C`?
RanGTP-Imp inh: 30*; Runt-SMMHC FRET: 4; Hck-Nef inh: 0; Runt-CBFb FRET: -1; CaV13 FRET inh: -6

What do the screens show for `CCNC(=O)/C(C#N)=C/c1c(N2CCOCC2)nc2ccccn2c1=O`?
RanGTP-Imp inh: 9; Runt-SMMHC FRET: 81*; Hck-Nef inh: 15; Runt-CBFb FRET: 63*; CaV13 FRET inh: -5

Results for Nc1c(C(=O)Nc2ccccc2)c2nc3ccccc3nc2n1-c1ccc(O)cc1 ?
RanGTP-Imp inh: inconclusive; Runt-SMMHC FRET: 9; Hck-Nef inh: 39; Runt-CBFb FRET: -1; CaV13 FRET inh: 3

Results for CCOc1ccc2nc(NC(=O)c3cccc(-c4cc5ccccc5oc4=O)c3)sc2c1 ?
RanGTP-Imp inh: 2; Runt-SMMHC FRET: -5; Hck-Nef inh: 43; Runt-CBFb FRET: -1; CaV13 FRET inh: -7

Results for O=c1[nH]c(N/N=C/c2ccccc2)nc2ccccc12 ?
RanGTP-Imp inh: inconclusive; Runt-SMMHC FRET: 50*; Hck-Nef inh: 6; Runt-CBFb FRET: 38; CaV13 FRET inh: -6

Results for CCCCCCNC(=O)N[C@@H](C(=O)NCCC[C@H]1CN2C(=NC[C@@H]2Cc2ccccc2)N1CCc1cccc(OC)c1)C(C)C ?
RanGTP-Imp inh: 2; Runt-SMMHC FRET: 63*; Hck-Nef inh: 10; Runt-CBFb FRET: 37

What do the screens show for `NS(=O)(=O)c1ccc(N/N=C/c2ccccc2C(=O)O)c([N+](=O)[O-])c1`?
RanGTP-Imp inh: -4; Runt-SMMHC FRET: 2; Hck-Nef inh: -3; Runt-CBFb FRET: -3; CaV13 FRET inh: -3

Results for CCOC(=O)c1cc2c(=O)n3ccccc3nc2n(Cc2ccco2)c1=NC(=O)c1ccccc1OC ?
RanGTP-Imp inh: 62*; Runt-SMMHC FRET: 86*; Hck-Nef inh: 19; Runt-CBFb FRET: 89*; CaV13 FRET inh: -2

How did CCOC(=O)Cc1csc(NC(=O)COc2ccc(C)cc2)n1 do in these assays?
RanGTP-Imp inh: -2; Runt-SMMHC FRET: 2; Hck-Nef inh: 19; Runt-CBFb FRET: 1; CaV13 FRET inh: -1

Results for COc1cc(C2NC(=O)NC(C)=C2C(C)=O)cc(OC)c1OC (centres undefined) ?
RanGTP-Imp inh: -1; Runt-SMMHC FRET: -1; Hck-Nef inh: 16; Runt-CBFb FRET: 4; CaV13 FRET inh: -1

What do the screens show for `O=C(NCc1cccs1)c1ccc(Cl)c(S(=O)(=O)N2CCOCC2)c1`?
CaV13 FRET inh: -7

How did COCCNc1cc(C)nc2c3c(C)cc(C)nc3nn12 do in these assays?
RanGTP-Imp inh: 50*; Runt-SMMHC FRET: 73*; Hck-Nef inh: 57*; Runt-CBFb FRET: 33; CaV13 FRET inh: -6

What do the screens show for `CCOC(=O)c1c(NC(=O)CSc2ncccn2)sc2c1CCN(Cc1ccccc1)C2`?
RanGTP-Imp inh: 135*; Runt-SMMHC FRET: 151*; Hck-Nef inh: 1; Runt-CBFb FRET: 106*; CaV13 FRET inh: 36*
